Tests used:
[1] = target: T1, Tyrosinase (Homo sapiens) (UniProt P14679); test: Inhibition of tyrosinase in human melanocytes at 0.1 mM; format: cell-based
T1 sequence (whole entry): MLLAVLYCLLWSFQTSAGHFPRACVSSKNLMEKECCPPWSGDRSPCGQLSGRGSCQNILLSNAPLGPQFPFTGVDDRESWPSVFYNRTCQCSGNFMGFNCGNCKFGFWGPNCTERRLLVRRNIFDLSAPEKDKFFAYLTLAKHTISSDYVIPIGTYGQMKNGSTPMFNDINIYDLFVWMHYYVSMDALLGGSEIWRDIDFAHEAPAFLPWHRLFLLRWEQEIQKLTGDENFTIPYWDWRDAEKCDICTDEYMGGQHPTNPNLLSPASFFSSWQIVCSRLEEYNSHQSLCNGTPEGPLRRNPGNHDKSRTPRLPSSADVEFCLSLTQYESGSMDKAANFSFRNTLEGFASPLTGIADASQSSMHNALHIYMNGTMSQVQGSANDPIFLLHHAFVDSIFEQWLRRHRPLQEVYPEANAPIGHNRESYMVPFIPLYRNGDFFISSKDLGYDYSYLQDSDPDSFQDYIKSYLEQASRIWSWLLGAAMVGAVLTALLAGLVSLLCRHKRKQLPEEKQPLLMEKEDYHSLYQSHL

Tyrosinase = target: T2, Tyrosinase (Homo sapiens, UniProt P14679); test: Inhibitory activity against tyrosinase in human melanocytes; format: cell-based
T2 sequence (P14679 whole entry): T1 sequence (whole entry)

[2] = target: T1, Tyrosinase (Homo sapiens); test: Inhibition of tyrosinase in human white skin melanocytes at 0.1 mM; format: cell-based
[3] = target: T1, Tyrosinase (Homo sapiens); test: Inhibition of tyrosinase in human black skin melanocytes at 0.01 mM; format: cell-based
[4] = target: T1, Tyrosinase (Homo sapiens); test: Inhibition of tyrosinase in human dark skin melanocytes at 0.01 mM; format: cell-based
Rattus norvegicus = test: Oral toxicity in rats administered at 5 g/kg, po; format: organism-based; conditions: in vivo, 5000 mg/kg
Procedure, shortened: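 Acute oral toxicity following OECD 423 acute toxic class method in six female rats. Single dose of 5 g/kg test preparation (10% in xanthane gel). Six female controls received distilled water 2000 mg/kg. Daily observation for 14 days for mortality and signs of toxicity. GHS classification.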

[5] = target: T1, Tyrosinase (Homo sapiens); test: Inhibition of tyrosinase in human black skin melanocytes at 0.1 mM; format: cell-based
[6] = target: T1, Tyrosinase (Homo sapiens); test: Inhibition of tyrosinase in human dark skin melanocytes at 0.1 mM; format: cell-based
[7] = target: T1, Tyrosinase (Homo sapiens); test: Inhibition of tyrosinase in human white skin melanocytes at 0.01 mM; format: cell-based

SMILES | inhibition [1] [%] | also measured
CC(C)(C)c1ccc(/C=C2\Oc3cc(O)cc(O)c3C2=O)cc1 | 0 | 
CCOc1ccc(/C=C2\Oc3cc(O)cc(O)c3C2=O)cc1 | 5 | 
O=C1/C(=C/c2ccc(O)cc2)Oc2ccccc21 | 39 | 
CCCc1ccc(/C=C2\Oc3cc(O)cc(O)c3C2=O)cc1 | 5 | 
COc1cc(/C=C2\Oc3cc(O)cc(O)c3C2=O)ccc1O | 4 | 
CCc1ccccc1/C=C1\Oc2cc(O)cc(O)c2C1=O | 0 | 
O=C1/C(=C/c2ccccc2)Oc2cc(O)ccc21 | 0 | 
O=C1/C(=C/c2ccccc2)Oc2cc(O)cc(O)c21 | 3 | 
O=C1/C(=C/c2ccc(O)cc2)Oc2cc(O)cc(O)c21 | 75 | IC50 (Tyrosinase): 38 µM; inhibition [2]: 75%; inhibition [3]: 39%; inhibition [4]: 32%; Activity (Rattus norvegicus): Non-toxic; inhibition [5]: 66%; inhibition [6]: 67%; inhibition [7]: 38%
O=C1/C(=C/c2ccccc2O)Oc2cc(O)cc(O)c21 | 4 | 
COc1ccc(/C=C2\Oc3cc(O)cc(O)c3C2=O)cc1 | 11 | 
CCc1ccc(/C=C2\Oc3cc(O)ccc3C2=O)cc1 | 0 | 

Reference: ChEMBL document CHEMBL1148577, “Discovery of benzylidenebenzofuran-3(2H)-one (aurones) as inhibitors of tyrosinase derived from human melanocytes” (J Med Chem, 2006)
